We go through two compounds from publication PMC10790741 (Journal of Pharmacy & Bioallied Sciences, 2023).

The subject of the data set is male albino mice. In words: Neurotoxicity, rotarod test. Type of data set: in vivo. The note with it: 0.5 and 4 h. An outline of the steps:
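Male albino mice (25–30 g) were trained on a rotating rod (3.2 cm outer diameter, 10 rpm). Test compound was given at 30, 100 and 300 mg/kg, and mice were checked at 0.5 and 4 h. Neurotoxicity was failure to keep balance on the rod for 1 min, across three trials. The toxic dose was the dose at which 50% of animals fell.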
(In the rotarod test animals must keep their balance on a rotating rod.)

Entries after “also recorded” stand apart in the source; their conditions may differ.

On to `COc1ccc2ccc(C(/C=C/c3c[nH]c4ccccc34)N3C=CC(C(=O)O)C=C3)cc2c1` (centres unmarked) [5g, (E)-1-(3-(1H-indol-3-yl)-1-(7-methoxynaphthalen-2-yl)allyl)-1,4-dihydropyridine-4-carboxylic acid], for which the “Neurotoxicity (result in words)” value is “neurotoxic; also recorded: motor impairing”. In the case of `Cc1ccc2ccc(C(/C=C/c3c[nH]c4ccccc34)N3C=CC(C(=O)O)C=C3)cc2c1` (centres unmarked) [5i, (E)-1-(3-(1H-indol-3-yl)-1-(7-methylnaphthalen-2-yl)allyl)-1,4-dihydropyridine-4-carboxylic acid], the “Neurotoxicity (result in words)” value is “neurotoxic”.
